# Publication PMC4415995 (Advances in Therapy, 2015)
# Where two headings read alike, the source gives them in different places. Marks after values point to notes of the source that are not given here.
# Key:
# [1] = type: in vivo, human; details: for AUC / AUC(0-inf) / Cmax / half-life / Tmax: human, plasma, oral; for Cmax: C max
# In short: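 Oral doses of 0.5–5 mg once daily for 7 days, given with 150 mL water before a standardized ~600 kcal breakfast. Venous blood was drawn pre-dose and 0.25–24 h after dosing on Days 1 and 7, and pre-breakfast on Days 9–11. Urine was pooled at 4 °C over intervals. Samples were stored at −70 °C. Parent and active O-deethyl metabolite were measured by solid-phase extraction and LC–MS/MS with deuterated internal standards. Parameters were non-compartmental; metabolite ratio was AUCτ(M2)/AUCτ(parent).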
# [2] = test system: Japanese patients with T2DM; assay: Urine volume, water intake and body weight, 7-day once-daily dosing; type: in vivo, human
# [3] = test system: SGLT1; details: SGLT2 vs SGLT1; cited from earlier work
# [4] = test system: Japanese patients with T2DM; details: cited from earlier work
smiles,measurement,setting,value
"CCOc1ccc(Cc2cc([C@@H]3S[C@H](CO)[C@@H](O)[C@H](O)[C@H]3O)c(OC)cc2C)cc1 [Luseogliflozin, (1S)-1,5-anhydro-1-[5-(4-ethoxybenzyl)-2-methoxy-4-methylphenyl]-1-thio-D-glucitol]",Ae0–24,"[1]; 0.5 mg luseogliflozin OD, Day 1, urine",3.76 ± 0.832 % of dose
same,Ae0–24,"[1]; 0.5 mg luseogliflozin OD, Day 7, urine",4.56 ± 1.04 % of dose
same,Ae0–24,"[1]; 1 mg luseogliflozin OD, Day 1, urine",4.06 ± 0.497 % of dose
same,Ae0–24,"[1]; 1 mg luseogliflozin OD, Day 7, urine",4.30 ± 0.875 % of dose
same,Ae0–24,"[1]; 2.5 mg luseogliflozin OD, Day 1, urine",4.51 ± 1.13 % of dose
same,Ae0–24,"[1]; 2.5 mg luseogliflozin OD, Day 7, urine",4.79 ± 1.09 % of dose
same,Ae0–24,"[1]; 5 mg luseogliflozin OD, Day 1, urine",4.11 ± 0.763 % of dose
same,Ae0–24,"[1]; 5 mg luseogliflozin OD, Day 7, urine",4.56 ± 0.617 % of dose
same,accumulation after multiple doses,[1]; AUCinf Day 1 vs AUCτ Day 7 comparable,does not accumulate
same,dose proportionality for C max and AUCτ (power model),"[1]; Day 7, 0.5-5 mg",dose proportionality
same,AUC,[1]; 0.5 mg,179 ± 32.6 ng·h/mL
same,AUC(0-inf),[1]; 0.5 mg,171 ± 38.4 ng·h/mL
same,Cmax,"[1]; 0.5 mg, 0.5 mg luseogliflozin OD, Day 1, plasma",21.9 ± 2.88 ng/mL
same,Cmax,"[1]; 0.5 mg, 0.5 mg luseogliflozin OD, Day 7, plasma",25.6 ± 4.25 ng/mL
same,half-life,"[1]; 0.5 mg, t 1/2, 0.5 mg luseogliflozin OD, Day 1, plasma",9.86 ± 1.57 h
same,half-life,"[1]; 0.5 mg, t 1/2, 0.5 mg luseogliflozin OD, Day 7, plasma",10.5 ± 1.03 h
same,Tmax,"[1]; 0.5 mg, t max, 0.5 mg luseogliflozin OD, Day 1, plasma",0.857 ± 0.556 h
same,Tmax,"[1]; 0.5 mg, t max, 0.5 mg luseogliflozin OD, Day 7, plasma",0.643 ± 0.244 h
same,AUC,[1]; 1 mg,370 ± 55.5 ng·h/mL
same,AUC(0-inf),[1]; 1 mg,357 ± 53.9 ng·h/mL
same,Cmax,"[1]; 1 mg, 1 mg luseogliflozin OD, Day 1, plasma",43.7 ± 10.8 ng/mL
same,Cmax,"[1]; 1 mg, 1 mg luseogliflozin OD, Day 7, plasma",52.3 ± 10.9 ng/mL
same,half-life,"[1]; 1 mg, t 1/2, 1 mg luseogliflozin OD, Day 1, plasma",9.61 ± 1.34 h
same,half-life,"[1]; 1 mg, t 1/2, 1 mg luseogliflozin OD, Day 7, plasma",10 ± 1.37 h
same,Tmax,"[1]; 1 mg, t max, 1 mg luseogliflozin OD, Day 1, plasma",0.688 ± 0.259 h
same,Tmax,"[1]; 1 mg, t max, 1 mg luseogliflozin OD, Day 7, plasma",0.688 ± 0.259 h
same,AUC,[1]; 2.5 mg,899 ± 148 ng·h/mL
same,AUC(0-inf),[1]; 2.5 mg,864 ± 132 ng·h/mL
same,Cmax,"[1]; 2.5 mg, 2.5 mg luseogliflozin OD, Day 1, plasma",119 ± 27 ng/mL
same,Cmax,"[1]; 2.5 mg, 2.5 mg luseogliflozin OD, Day 7, plasma",136 ± 42 ng/mL
same,half-life,"[1]; 2.5 mg, t 1/2, 2.5 mg luseogliflozin OD, Day 1, plasma",9.24 ± 0.928 h
same,half-life,"[1]; 2.5 mg, t 1/2, 2.5 mg luseogliflozin OD, Day 7, plasma",9.2 ± 0.71 h
same,Tmax,"[1]; 2.5 mg, t max, 2.5 mg luseogliflozin OD, Day 1, plasma",0.625 ± 0.354 h
same,Tmax,"[1]; 2.5 mg, t max, 2.5 mg luseogliflozin OD, Day 7, plasma",1 ± 0.886 h
same,AUC,[1]; 5 mg,1880 ± 318 ng·h/mL
same,AUC(0-inf),[1]; 5 mg,1690 ± 271 ng·h/mL
same,Cmax,"[1]; 5 mg, 5 mg luseogliflozin OD, Day 1, plasma",243 ± 45.7 ng/mL
same,half-life,"[1]; 5 mg, t 1/2, 5 mg luseogliflozin OD, Day 1, plasma",8.96 ± 1.11 h
same,half-life,"[1]; 5 mg, t 1/2, 5 mg luseogliflozin OD, Day 7, plasma",9.54 ± 1.26 h
same,Tmax,"[1]; 5 mg, t max, 5 mg luseogliflozin OD, Day 1, plasma",0.625 ± 0.231 h
same,Tmax,"[1]; 5 mg, t max, 5 mg luseogliflozin OD, Day 7, plasma",0.688 ± 0.259 h
same,half-life,"[1]; mean t 1/2, all four doses (0.5-5 mg)",~10 h
same,Tmax,"[1]; t max (mean), across 0.5-5 mg doses, Days 1 and 7, plasma",0.625 to 1 h
same,Body weight (24 h after dose),"[2]; 0.5 mg OD, Day 1",67.49 ± 14.32 kg
same,Body weight (24 h after dose) LS mean difference vs placebo (95% CI),"[2]; 0.5 mg OD, Day 1","−0.19 (−0.58, 0.20) kg"
same,Urine volume,"[2]; 0.5 mg OD, Day 1",3148.1 ± 718.5 mL/day
same,Urine volume LS mean difference vs placebo (95% CI),"[2]; 0.5 mg OD, Day 1","456.1 (−212.4, 1124.7) mL/day"
same,Water intake,"[2]; 0.5 mg OD, Day 1",2694.4 ± 936.4 mL/day
same,Water intake LS mean difference vs placebo (95% CI),"[2]; 0.5 mg OD, Day 1","131.8 (−455.8, 719.3) mL/day"
same,Body weight (24 h after dose),"[2]; 0.5 mg OD, Day 7",66.76 ± 14.29 kg
same,Body weight (24 h after dose) LS mean difference vs placebo (95% CI),"[2]; 0.5 mg OD, Day 7","−0.45 (−1.14, 0.24) kg"
same,Urine volume,"[2]; 0.5 mg OD, Day 7",3053.3 ± 1067.7 mL/day
same,Urine volume LS mean difference vs placebo (95% CI),"[2]; 0.5 mg OD, Day 7","303.5 (−208.4, 815.3) mL/day"
same,Water intake,"[2]; 0.5 mg OD, Day 7",2686.4 ± 929.1 mL/day
same,Water intake LS mean difference vs placebo (95% CI),"[2]; 0.5 mg OD, Day 7","175.8 (−407.1, 758.7) mL/day"
same,Body weight (24 h after dose),"[2]; 1 mg OD, Day 1",71.71 ± 18.26 kg
same,Body weight (24 h after dose) LS mean difference vs placebo (95% CI),"[2]; 1 mg OD, Day 1","−0.31 (−0.68, 0.07) kg"
same,Urine volume,"[2]; 1 mg OD, Day 1",3284.5 ± 653.4 mL/day
same,Urine volume LS mean difference vs placebo (95% CI),"[2]; 1 mg OD, Day 1","723.8 (76.7, 1370.9)* mL/day"
same,Water intake,"[2]; 1 mg OD, Day 1",3023.8 ± 883.4 mL/day
same,Water intake LS mean difference vs placebo (95% CI),"[2]; 1 mg OD, Day 1","513.6 (−54.5, 1081.7) mL/day"
same,Body weight (24 h after dose),"[2]; 1 mg OD, Day 7",71.01 ± 18.10 kg
same,Body weight (24 h after dose) LS mean difference vs placebo (95% CI),"[2]; 1 mg OD, Day 7","−0.51 (−1.17, 0.14) kg"
same,Urine volume,"[2]; 1 mg OD, Day 7",2421.0 ± 795.6 mL/day
same,Urine volume LS mean difference vs placebo (95% CI),"[2]; 1 mg OD, Day 7","−174.9 (−670.3, 320.5) mL/day"
same,Water intake,"[2]; 1 mg OD, Day 7",2400.4 ± 583.5 mL/day
same,Water intake LS mean difference vs placebo (95% CI),"[2]; 1 mg OD, Day 7","−64.4 (−628, 499.2) mL/day"
same,Body weight (24 h after dose),"[2]; 2.5 mg OD, Day 1",67.43 ± 7.73 kg
same,Body weight (24 h after dose) LS mean difference vs placebo (95% CI),"[2]; 2.5 mg OD, Day 1","−0.53 (−0.91, −0.15)* kg"
same,Urine volume,"[2]; 2.5 mg OD, Day 1",3511.4 ± 522.9 mL/day
same,Urine volume LS mean difference vs placebo (95% CI),"[2]; 2.5 mg OD, Day 1","643.8 (−3.8, 1291.3) mL/day"
same,Water intake,"[2]; 2.5 mg OD, Day 1",2964.0 ± 940.1 mL/day
same,Water intake LS mean difference vs placebo (95% CI),"[2]; 2.5 mg OD, Day 1","−161.3 (−733.9, 411.4) mL/day"
same,Body weight (24 h after dose),"[2]; 2.5 mg OD, Day 7",66.70 ± 7.84 kg
same,Body weight (24 h after dose) LS mean difference vs placebo (95% CI),"[2]; 2.5 mg OD, Day 7","−0.79 (−1.46, −0.12)* kg"
same,Urine volume,"[2]; 2.5 mg OD, Day 7",3048.5 ± 868.2 mL/day
same,Urine volume LS mean difference vs placebo (95% CI),"[2]; 2.5 mg OD, Day 7","92.9 (−402.9, 588.6) mL/day"
same,Water intake,"[2]; 2.5 mg OD, Day 7",3049.1 ± 856.6 mL/day
same,Water intake LS mean difference vs placebo (95% CI),"[2]; 2.5 mg OD, Day 7","46.5 (−521.6, 614.6) mL/day"
same,Body weight (24 h after dose),"[2]; 5 mg OD, Day 1",70.96 ± 9.34 kg
same,Body weight (24 h after dose) LS mean difference vs placebo (95% CI),"[2]; 5 mg OD, Day 1","−0.74 (−1.11, −0.36)* kg"
same,Urine volume,"[2]; 5 mg OD, Day 1",3939.8 ± 1386.0 mL/day
same,Urine volume LS mean difference vs placebo (95% CI),"[2]; 5 mg OD, Day 1","888.4 (235, 1541.8)* mL/day"
same,Water intake,"[2]; 5 mg OD, Day 1",3256.8 ± 1581.7 mL/day
same,Water intake LS mean difference vs placebo (95% CI),"[2]; 5 mg OD, Day 1","17.3 (−558.5, 593.1) mL/day"
same,Body weight (24 h after dose),"[2]; 5 mg OD, Day 7",70.24 ± 9.09 kg
same,Body weight (24 h after dose) LS mean difference vs placebo (95% CI),"[2]; 5 mg OD, Day 7","−0.97 (−1.62, −0.31)* kg"
same,Urine volume,"[2]; 5 mg OD, Day 7",3471.4 ± 1204.5 mL/day
same,Urine volume LS mean difference vs placebo (95% CI),"[2]; 5 mg OD, Day 7","300.4 (−199.9, 800.6) mL/day"
same,Water intake,"[2]; 5 mg OD, Day 7",3141.0 ± 1387.3 mL/day
same,Water intake LS mean difference vs placebo (95% CI),"[2]; 5 mg OD, Day 7","38.5 (−532.7, 609.8) mL/day"
same,IC50 for SGLT2 lower than IC50 for SGLT1 (selectivity),[3],1765 fold
same,incidence of hypoglycemia,"[4]; 0.5 mg, Phase II, 1/60",1.7%
same,incidence of AEs related to genital infection,"[4]; 2.5 mg, Phase III, 1/79",1.3%
same,incidence of hypoglycemia,"[4]; 2.5 mg, Phase III, 1/79",1.3%
same,incidence of pollakiuria,"[4]; 2.5 mg, Phase III, 2/79",2.5%
same,incidence of AEs related to renal function,"[4]; 2.5 mg, Phase III, 6/79",7.6%
same,body weight change,"[4]; 2.5 mg, over 24 weeks of treatment",-2.70 kg
same,incidence of hypoglycemia,"[4]; 5 mg, Phase II, 1/54",1.9%
same,episodes of volume depletion,[4]; Phase III study,no episodes
